Here are results for 10 compounds from ChEMBL document CHEMBL2321707, “Synthesis, SAR study, and biological evaluation of a series of piperazine ureas as fatty acid amide hydrolase (FAAH) inhibitors” (Bioorg Med Chem, 2013).

Molecules are shown by their SMILES.

The first data set in a line: Bioavailability in rat. The format is ADME, organism-based. The following applies: in vivo. The gist of the method: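 Rat cassette dosing, 1 mg/kg po.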
`O=C(Nc1noc2ccccc12)N1CCN(c2nc(-c3ccccc3)ns2)CC1` registered a bioavailability of 5%.

A short description of the next data set: Drug level in rat brain at 0.1 mg, iv at 1 hr. The format is ADME, organism-based. The conditions noted are these: read-out: Drug uptake. The procedure, abridged: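 Rats given 0.1 mg/kg i.v.; brain homogenized 1 h after dosing and compound concentration measured in tissue.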
`Cc1noc(NC(=O)N2CCN(c3nc(-c4ccc(F)cc4)cs3)CC2)c1C`: the concentration at 1 h worked out at 132 ng/g.
The same measure, in the same setting: in the case of `Cc1noc(NC(=O)N2CCN(c3nc(-c4ccc(F)cc4F)cs3)CC2)c1C` it was 82 ng/g; in that of `Cc1noc(NC(=O)N2CCN(c3nc(-c4ccccc4)ns3)CC2)c1C`, 25 ng/g; in that of `Cc1noc(NC(=O)N2CCN(c3nc(-c4ccccc4)cs3)CC2)c1C`, 23 ng/g.
Still for that read-out and setting: in the case of `Cc1noc(NC(=O)N2CCN(c3nc(-c4ccccc4F)ns3)CC2)c1C` it was 4.6 ng/g; in that of `Cc1noc(NC(=O)N2CCN(c3nc(-c4ccccc4F)cs3)CC2)c1C`, 103 ng/g; in that of `Cc1noc(NC(=O)N2CCN(c3nc(-c4cccc(F)c4)ns3)CC2)c1C`, 12 ng/g.
The same measure, in the same setting: in the case of `Cc1noc(NC(=O)N2CCN(c3nc(-c4cccc(F)c4)cs3)CC2)c1C` it was 101 ng/g.
In the case of `Cc1noc(NC(=O)N2CCN(c3nc(-c4ccc(F)cc4)ns3)CC2)c1C`, the concentration at 1 h amounted to 17 ng/g.

As usually defined, the bioavailability is the share of a dose that reaches the circulation, judged against a reference dose that is usually intravenous.
